Source: ChEMBL document CHEMBL4680373, “Evaluation of 5-(Trifluoromethyl)-1,2,4-oxadiazole-Based Class IIa HDAC Inhibitors for Huntington's Disease” (ACS Med Chem Lett, 2021)

Legend:
Cytochrome P450 2C8 = Cytochrome P450 2C8 (Homo sapiens, UniProt P10632); assay: Inhibition of CYP2C8 in human liver microsomes using amodiaquine as substrate incubated for 15 mins by LC-MS/MS analysis; format: ADME
[1] = Oral bioavailability in C57BL/6J mouse at 11.5 mg/kg administered via gavage by LC-MS/MS analysis; format: ADME, organism-based; conditions: in vivo
Summary of the method: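 Fed male C57Bl/6 mice dosed once intravenously at 3.3 mg/kg and by oral gavage at 11.5 mg/kg. Compound levels were quantified to derive PK parameters.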

[2] = biological target: Muscarinic acetylcholine receptor M5 (Homo sapiens) (UniProt P08912); assay: Displacement of [3H]4-DAMP from human recombinant M5 receptor at 10 uM incubated for 1 hr by radiometric scintillation counting analysis
Sequence of Muscarinic acetylcholine receptor M5 (Homo sapiens) (P08912 whole entry): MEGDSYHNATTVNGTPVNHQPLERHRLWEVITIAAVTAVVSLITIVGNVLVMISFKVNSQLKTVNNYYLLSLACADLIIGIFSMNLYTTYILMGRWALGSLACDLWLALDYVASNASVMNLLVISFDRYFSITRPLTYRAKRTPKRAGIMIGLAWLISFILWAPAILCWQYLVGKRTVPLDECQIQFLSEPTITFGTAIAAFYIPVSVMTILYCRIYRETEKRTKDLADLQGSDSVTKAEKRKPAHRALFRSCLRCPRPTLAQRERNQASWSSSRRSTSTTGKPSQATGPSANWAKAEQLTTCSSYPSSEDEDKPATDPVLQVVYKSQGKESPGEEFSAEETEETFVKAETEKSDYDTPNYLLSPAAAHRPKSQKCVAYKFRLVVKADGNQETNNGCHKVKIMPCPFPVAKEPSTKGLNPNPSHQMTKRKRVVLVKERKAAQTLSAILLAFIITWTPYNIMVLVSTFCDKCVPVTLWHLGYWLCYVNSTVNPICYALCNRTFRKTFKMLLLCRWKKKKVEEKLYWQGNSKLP
Summary of the method: (§1)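 Broad selectivity panel of binding, cellular, functional and enzymatic assays run by a contract lab. Each test was done at a single 10 μM concentration and reported as percent inhibition.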

[3] = Unbound fraction in mouse brain; format: ADME, tissue-based
Summary of the method: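 Unbound fraction measured in mouse brain homogenate.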

[4] = biological target: Muscarinic acetylcholine receptor M4 (Homo sapiens) (UniProt P08173); assay: Displacement of [3H]4-DAMP from human recombinant M4 receptor at 10 uM incubated for 1 hr by radiometric scintillation counting analysis; summary of the method: as §1
Sequence of Muscarinic acetylcholine receptor M4 (Homo sapiens) (P08173 whole entry): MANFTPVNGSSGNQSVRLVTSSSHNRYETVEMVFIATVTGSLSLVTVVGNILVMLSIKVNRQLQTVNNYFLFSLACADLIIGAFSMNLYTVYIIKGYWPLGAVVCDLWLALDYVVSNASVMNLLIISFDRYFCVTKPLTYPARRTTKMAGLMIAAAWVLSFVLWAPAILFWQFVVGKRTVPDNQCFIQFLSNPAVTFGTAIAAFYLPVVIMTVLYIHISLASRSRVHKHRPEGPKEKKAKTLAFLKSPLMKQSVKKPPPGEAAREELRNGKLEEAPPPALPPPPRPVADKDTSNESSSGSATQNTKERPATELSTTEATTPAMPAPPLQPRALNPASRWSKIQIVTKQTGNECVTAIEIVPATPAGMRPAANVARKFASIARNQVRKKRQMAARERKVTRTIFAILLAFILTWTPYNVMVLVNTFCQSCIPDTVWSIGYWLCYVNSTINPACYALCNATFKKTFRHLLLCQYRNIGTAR

[5] = Stability of the compound in simulated gastric fluid at 10 uM at pH 1.2 incubated for 4 hrs by LC-MS/MS analysis
Histone deacetylase 4 = Histone deacetylase 4 (Homo sapiens, UniProt P56524); assay: Inhibition of human recombinant HDAC4 at 10 uM incubated for 30 mins by fluorometry; summary of the method: as §1
Sequence of Histone deacetylase 4 (P56524 whole entry): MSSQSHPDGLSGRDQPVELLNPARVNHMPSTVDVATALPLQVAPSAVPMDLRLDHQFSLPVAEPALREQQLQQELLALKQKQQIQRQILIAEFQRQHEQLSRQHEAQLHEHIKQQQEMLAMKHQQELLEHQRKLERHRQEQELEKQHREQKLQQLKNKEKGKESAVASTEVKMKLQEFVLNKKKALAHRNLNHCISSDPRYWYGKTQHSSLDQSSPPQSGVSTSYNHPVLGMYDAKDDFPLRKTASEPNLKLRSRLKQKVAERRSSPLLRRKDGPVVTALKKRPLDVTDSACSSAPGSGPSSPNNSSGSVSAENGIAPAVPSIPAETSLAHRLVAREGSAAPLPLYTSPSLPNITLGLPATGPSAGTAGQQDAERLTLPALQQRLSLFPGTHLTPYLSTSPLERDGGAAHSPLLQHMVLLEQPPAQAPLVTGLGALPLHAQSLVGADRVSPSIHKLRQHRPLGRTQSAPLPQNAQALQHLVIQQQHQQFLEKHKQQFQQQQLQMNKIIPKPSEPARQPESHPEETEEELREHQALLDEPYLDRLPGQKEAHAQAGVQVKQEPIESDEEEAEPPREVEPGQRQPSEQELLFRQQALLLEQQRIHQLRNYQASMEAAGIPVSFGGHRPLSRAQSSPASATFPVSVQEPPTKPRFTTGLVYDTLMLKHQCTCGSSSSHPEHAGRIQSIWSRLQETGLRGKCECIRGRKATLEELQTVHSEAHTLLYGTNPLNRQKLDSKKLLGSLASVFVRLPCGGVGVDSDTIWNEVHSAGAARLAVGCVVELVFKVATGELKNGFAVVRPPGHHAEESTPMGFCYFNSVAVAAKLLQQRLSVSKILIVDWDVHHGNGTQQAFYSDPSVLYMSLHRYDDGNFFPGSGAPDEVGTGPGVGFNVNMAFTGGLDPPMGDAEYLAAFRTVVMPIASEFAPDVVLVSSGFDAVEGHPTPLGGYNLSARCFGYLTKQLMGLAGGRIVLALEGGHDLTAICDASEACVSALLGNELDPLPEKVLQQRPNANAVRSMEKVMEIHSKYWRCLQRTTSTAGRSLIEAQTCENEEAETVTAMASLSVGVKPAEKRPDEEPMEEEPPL

[6] = biological target: Muscarinic acetylcholine receptor M3 (Homo sapiens, UniProt P20309); assay: Displacement of [3H]4-DAMP from human recombinant M3 receptor incubated for 1 hr by radiometric scintillation counting analysis
Sequence of Muscarinic acetylcholine receptor M3 (P20309 whole entry): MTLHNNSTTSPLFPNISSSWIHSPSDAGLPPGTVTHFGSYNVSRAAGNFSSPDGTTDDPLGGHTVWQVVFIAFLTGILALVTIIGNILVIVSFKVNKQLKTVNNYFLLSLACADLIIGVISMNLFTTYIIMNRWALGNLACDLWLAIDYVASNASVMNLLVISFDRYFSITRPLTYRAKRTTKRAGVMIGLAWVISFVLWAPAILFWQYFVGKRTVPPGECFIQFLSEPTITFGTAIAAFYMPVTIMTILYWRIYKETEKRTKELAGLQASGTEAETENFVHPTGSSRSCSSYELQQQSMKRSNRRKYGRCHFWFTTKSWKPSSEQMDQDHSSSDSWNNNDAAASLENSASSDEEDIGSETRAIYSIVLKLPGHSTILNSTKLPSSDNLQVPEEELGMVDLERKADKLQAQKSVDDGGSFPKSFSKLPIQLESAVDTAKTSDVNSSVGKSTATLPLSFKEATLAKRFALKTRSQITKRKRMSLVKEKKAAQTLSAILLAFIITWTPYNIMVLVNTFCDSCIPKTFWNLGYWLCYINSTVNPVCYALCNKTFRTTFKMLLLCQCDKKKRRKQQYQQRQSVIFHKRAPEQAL

[7] = In vivo inhibition of Class 2B HDAC in C57BL/6J mouse brain assessed as increase in tubulin acetylation administered orally via gavage measured after 2 hrs by western blot analysis; format: organism-based; conditions: po, dose 10-100 mg/kg
Summary of the method: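 Brain samples were taken 2 h after single oral gavage doses (10, 30, 100 mg/kg). Western blots probed H3, H4 and tubulin acetylation, each normalized to its own total-protein band. Comparison was against samples taken 5 min after a 10 mg/kg dose.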

[8] = Toxicity in CBAxC57BL/6J mouse assessed as effect on ataxia at 10 to 100 mg/kg, po bid for 14.5 days; format: organism-based; conditions: in vivo, 348 h, dose 10-100 mg/kg, time 14.5 day
Summary of the method: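 R6/2 HD mice and wild-type littermates, male and female, were dosed orally b.i.d. at 10, 30 or 100 mg/kg or with vehicle for 14.5 days. Vehicle was 10% (w/v) hydroxypropyl-β-cyclodextrin in 50 mM citrate buffer. Body weight, body temperature, passive observations and active manipulation scores were recorded. Blood and brain were collected 2 h after the final dose.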

Cytochrome P450 2D6 = Cytochrome P450 2D6 (Homo sapiens, UniProt P10635); assay: Inhibition of CYP2D6 in human liver microsomes using dextromethorphan as substrate incubated for 15 mins by LC-MS/MS analysis; format: ADME
Sequence of Cytochrome P450 2D6 (P10635 whole entry): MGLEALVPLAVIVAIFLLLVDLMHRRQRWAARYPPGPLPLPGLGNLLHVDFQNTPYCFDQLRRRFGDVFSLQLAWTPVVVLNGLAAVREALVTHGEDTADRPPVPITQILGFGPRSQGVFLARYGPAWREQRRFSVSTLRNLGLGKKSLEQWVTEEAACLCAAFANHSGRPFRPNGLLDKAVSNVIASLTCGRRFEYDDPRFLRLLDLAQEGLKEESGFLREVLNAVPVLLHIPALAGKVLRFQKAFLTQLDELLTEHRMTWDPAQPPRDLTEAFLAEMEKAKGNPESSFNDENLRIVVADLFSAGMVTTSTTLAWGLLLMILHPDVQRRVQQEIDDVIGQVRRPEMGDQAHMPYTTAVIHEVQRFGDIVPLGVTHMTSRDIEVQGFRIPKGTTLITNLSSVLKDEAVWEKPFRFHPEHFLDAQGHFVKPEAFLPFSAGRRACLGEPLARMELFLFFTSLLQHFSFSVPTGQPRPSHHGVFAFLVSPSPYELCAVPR

[9] = In vivo inhibition of Class 1/2B HDAC in C57BL/6J mouse brain assessed as increase in global pan-acetylation at 10 mg/kg, po administered via gavage measured after 2 hrs by dot blot technique; format: organism-based
Summary of the method: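 Mice received single oral gavage doses of 10, 30 or 100 mg/kg, and brains were sampled from 0.25 to 12 h. Brain compound levels were measured by LC-MS/MS. Dot blots read H4K12 acetylation normalized to histone H4, or pan-acetyl-lysine normalized to tubulin.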

[10] = Inhibition of Class 2b HDAC in human HEK293 cells using alpha-tubulin as substrate by fluorogenic assay; format: cell-based

Sequence of Cytochrome P450 2C8 (P10632 whole entry): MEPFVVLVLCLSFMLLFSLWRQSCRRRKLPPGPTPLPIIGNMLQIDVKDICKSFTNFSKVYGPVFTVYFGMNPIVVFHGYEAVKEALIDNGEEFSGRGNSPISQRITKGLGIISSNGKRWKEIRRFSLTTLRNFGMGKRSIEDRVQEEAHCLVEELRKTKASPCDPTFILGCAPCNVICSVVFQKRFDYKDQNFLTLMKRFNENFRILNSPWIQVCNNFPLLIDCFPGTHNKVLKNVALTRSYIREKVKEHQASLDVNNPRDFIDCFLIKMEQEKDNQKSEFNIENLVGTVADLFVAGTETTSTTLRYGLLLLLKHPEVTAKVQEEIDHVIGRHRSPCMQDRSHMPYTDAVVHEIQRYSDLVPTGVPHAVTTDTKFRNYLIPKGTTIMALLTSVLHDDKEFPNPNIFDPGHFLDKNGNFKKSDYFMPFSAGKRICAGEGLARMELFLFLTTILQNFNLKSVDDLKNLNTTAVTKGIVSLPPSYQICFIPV

IC50 (Cytochrome P450 2C8): > 50 µM
bioavailability [1]: 100%
inhibition [2]: > 80%
fraction unbound [3]: 0.17
inhibition [4]: > 80%
inhibition (Histone deacetylase 4): > 80%
Kd [6]: > 5 µM
IC50 (Cytochrome P450 2D6): > 50 µM
IC50 [10]: > 29 µM
Structure (SMILES): C[C@H](CN1CCC[C@@H]1C)NC(=O)c1ccc(-c2noc(C(F)(F)F)n2)cc1
Stability [5]: Stable
Activity [7]: Toxic
Activity [8]: Non-Toxic
Activity [9]: Toxic
